Source: ChEMBL document CHEMBL4229382, “Phenylthiazoles with tert-Butyl side chain: Metabolically stable with anti-biofilm activity” (Eur J Med Chem, 2018)
Converted amounts (≈) assume the structure as drawn.

Tested on: Staphylococcus aureus
Test: Antibacterial activity against methicillin-resistant Staphylococcus aureus 2658 RCMB after 18 hrs by broth microdilution assay
Assay type: functional
In short: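 Broth microdilution: inoculum from 0.5 McFarland suspension diluted to about 5 × 10^5 CFU/mL. Media were cation-adjusted Mueller-Hinton broth for staphylococci, brain heart infusion for E. faecium, and tryptone soya broth for E. faecalis, S. pneumoniae and L. monocytogenes.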

Row | Structure (SMILES) | MIC [µg/mL]
1 | Cc1nc(-c2ccc(C(C)(C)C)cc2)sc1-c1ccnc(N=C(N(C)C)N(C)C)n1 | > 50
2 | Cc1nc(-c2ccc(C(C)(C)C)cc2)sc1-c1ccnc(N2CCC2)n1 | > 50
3 | CNc1nccc(-c2sc(-c3ccc(C(C)(C)C)cc3)nc2C)n1 | 25 (≈ 73.9 µM)
4 | CCNc1nccc(-c2sc(-c3ccc(C(C)(C)C)cc3)nc2C)n1 | > 50
5 | Cc1nc(-c2ccc(C(C)(C)C)cc2)sc1-c1ccnc(NC(=N)N)n1 | 1.56 (≈ 4.26 µM)
